One data set addresses D(2) dopamine receptor (Homo sapiens, UniProt P14416). In words: Displacement of [3H]-Raclopride from human D2L receptor expressed in HEK293 cells by microbeta liquid scintillation counting. The format is cell-based. The gist of the method:
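Ki values reported as the mean of two independent radioligand binding experiments.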

Data set [1] addresses 5-hydroxytryptamine receptor 6 (Homo sapiens, UniProt P50406). In words: Antagonist activity at human recombinant 5-HT6 receptor expressed in CHO cells assessed as inhibition of serotonin-induced intracellular cAMP accumulation after 30 mins by HTRF assay. The format is functional, cell-based.
The target of data set [2] is Alpha-2C adrenergic receptor (Homo sapiens) (UniProt P18825). In words: Displacement of [3H]RX 821002 from human recombinant adrenergic alpha 2C receptor expressed in CHO cells after 60 mins by scintillation counting. The class given is cell-based.
Data set [3] deals with Voltage-gated inwardly rectifying potassium channel KCNH2 (Homo sapiens, UniProt Q12809). The data set can be described thus: Displacement of [3H]Dofetilide from human recombinant ERG expressed in HEK293 cells at 10 to 50 uM after 60 mins by scintillation counting. The class given is cell-based. The following applies: hek293, 1 h.
In a further data set the target is D(3) dopamine receptor (Homo sapiens, UniProt P35462). The data set can be described thus: Displacement of [3H]-methyl-spiperone from human recombinant dopamine D3 receptor expressed in CHO cells after 60 mins by scintillation counting. The format is cell-based.
A further data set has as its target Cytochrome P450 1A2 (Homo sapiens, UniProt P05177). The data set can be described thus: Inhibition of human CYP1A2 expressed in supersomes assessed as caffeine 3-N-demethylation after 15 mins by HPLC analysis. The class given is ADME.
The nature of data set [4]: Solubility of the compound at pH 7.4. The class given is physicochemical. The conditions noted are these: buffer.
Data set [5] in a line: Mutagenicity in Salmonella typhimurium TA1535 at 0.2 to 16 ug/ml after 48 hrs by Ames test. The format is toxicity. The following applies: salmonella enterica subsp. enterica serovar typhimurium.
Data set [6] in a line: Drug uptake in Wistar rat brain at 3 mg/kg, ip after 30 mins by LC-MS/MS analysis. The class given is ADME, organism-based. The following applies: read-out: Drug uptake. In short, it runs like this:
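Male Wistar rats received a single 3 mg/kg i.p. dose. Brain and plasma drug levels were measured at 15, 30 and 90 min after dosing. Brain level is expressed as ng/g tissue, alongside the brain-to-plasma concentration ratio.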

Data set [7] relates to Rattus norvegicus. In words: Antianxietic activity in Wistar rat assessed as increase in number of licks accepted at 0.1 to 1 mg/kg, ip measured for 5 mins by Vogel conflict drinking test. The class given is functional, organism-based.
Data set [8] relates to Rattus norvegicus. In words: Antianxietic activity in Wistar rat assessed as increase in number of shocks accepted at 0.1 to 1 mg/kg, ip measured for 5 mins by Vogel conflict drinking test. The format is functional, organism-based.
In data set [9] the target is Histamine H1 receptor (Homo sapiens) (UniProt P35367). In words: Displacement of [3H]pyrilamine from human recombinant histamine H1 receptor expressed in HEK293 cells after 60 mins by scintillation counting. The format is cell-based.
In data set [10] the target is Muscarinic acetylcholine receptor M5 (Homo sapiens) (UniProt P08912). The data set can be described thus: Displacement of [3H]4-DAMP from human recombinant muscarinic M5 receptor expressed in CHO cells after 60 mins by scintillation counting. The class given is cell-based.
Data set [11] relates to Rattus norvegicus. In words: Antidepressant activity in Sprague-Dawley rat assessed as reduction in immobility time at 0.1 mg/kg, ip adminstered 60 mins prior to testing measured for 5 mins by forced swimming test. The class given is functional, organism-based. In short, it runs like this: (§1)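 Modified forced swim test in rats with i.p. dosing. Immobility time and climbing time were scored. Data are mean ± SEM, n = 7–8 animals per group, compared against the vehicle-treated group.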

For data set [12], the system named is Rattus norvegicus. In words: Antianxietic activity in Wistar rat assessed as increase in number of licks accepted at 0.3 to 3 mg/kg, ip measured for 5 mins by Vogel conflict drinking test. The class given is functional, organism-based.
Data set [13] deals with Rattus norvegicus. The data set can be described thus: Antianxietic activity in Wistar rat assessed as increase in number of shocks accepted at 0.3 to 3 mg/kg, ip measured for 5 mins by Vogel conflict drinking test. The class given is functional, organism-based.
The test system of data set [14] is Rattus norvegicus. In words: Antidepressant activity in Sprague-Dawley rat assessed as increase in climbing time at 0.1 mg/kg, ip adminstered 60 mins prior to testing measured for 5 mins by forced swimming test. The format is functional, organism-based. In short, it runs like this:
as §1

Structures are written as SMILES. Calls of active or inactive are those of the source. The rule behind the calls is not given here. Where only a bound is given, the exact number is not on record here.

D(2) dopamine receptor, sequence (P14416 whole entry): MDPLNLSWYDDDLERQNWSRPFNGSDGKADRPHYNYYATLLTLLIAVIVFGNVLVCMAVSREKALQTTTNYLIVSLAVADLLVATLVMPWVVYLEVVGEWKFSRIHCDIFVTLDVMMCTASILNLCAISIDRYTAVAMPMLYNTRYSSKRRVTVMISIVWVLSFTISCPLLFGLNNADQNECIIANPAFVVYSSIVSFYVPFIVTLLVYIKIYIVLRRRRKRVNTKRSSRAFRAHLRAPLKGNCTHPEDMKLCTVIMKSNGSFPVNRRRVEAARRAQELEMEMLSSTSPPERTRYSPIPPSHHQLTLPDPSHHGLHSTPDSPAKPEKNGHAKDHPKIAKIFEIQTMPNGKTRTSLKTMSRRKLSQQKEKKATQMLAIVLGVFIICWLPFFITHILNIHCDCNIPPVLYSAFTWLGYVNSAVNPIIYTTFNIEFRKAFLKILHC
Histamine H1 receptor (Homo sapiens), sequence (P35367 whole entry): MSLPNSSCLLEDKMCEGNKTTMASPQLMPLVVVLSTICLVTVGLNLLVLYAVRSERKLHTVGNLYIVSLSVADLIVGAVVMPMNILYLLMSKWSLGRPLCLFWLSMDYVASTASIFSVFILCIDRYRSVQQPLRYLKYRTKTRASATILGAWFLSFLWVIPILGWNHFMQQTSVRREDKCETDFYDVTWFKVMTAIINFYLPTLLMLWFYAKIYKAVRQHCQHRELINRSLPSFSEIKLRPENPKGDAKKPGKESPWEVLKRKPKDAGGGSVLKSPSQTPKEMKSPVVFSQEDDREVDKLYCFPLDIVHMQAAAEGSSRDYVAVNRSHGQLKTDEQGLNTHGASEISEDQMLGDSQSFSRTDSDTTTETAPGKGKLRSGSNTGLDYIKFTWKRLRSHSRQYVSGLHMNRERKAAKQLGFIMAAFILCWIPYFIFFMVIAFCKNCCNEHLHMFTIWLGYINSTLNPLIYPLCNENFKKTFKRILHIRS
Alpha-2C adrenergic receptor (Homo sapiens), sequence (P18825 whole entry): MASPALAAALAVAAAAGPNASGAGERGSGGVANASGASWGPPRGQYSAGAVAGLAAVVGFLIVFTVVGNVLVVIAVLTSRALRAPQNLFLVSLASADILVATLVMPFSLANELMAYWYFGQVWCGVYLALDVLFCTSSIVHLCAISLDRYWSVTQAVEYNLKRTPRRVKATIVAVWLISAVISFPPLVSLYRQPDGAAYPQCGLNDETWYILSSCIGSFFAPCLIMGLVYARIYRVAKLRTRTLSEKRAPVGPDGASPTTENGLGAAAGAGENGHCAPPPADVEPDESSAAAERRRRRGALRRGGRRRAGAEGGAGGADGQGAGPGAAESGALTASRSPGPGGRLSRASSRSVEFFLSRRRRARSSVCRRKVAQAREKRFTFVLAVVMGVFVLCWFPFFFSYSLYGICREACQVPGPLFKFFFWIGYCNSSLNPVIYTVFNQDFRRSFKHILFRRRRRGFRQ
Voltage-gated inwardly rectifying potassium channel KCNH2, sequence (Q12809 whole entry): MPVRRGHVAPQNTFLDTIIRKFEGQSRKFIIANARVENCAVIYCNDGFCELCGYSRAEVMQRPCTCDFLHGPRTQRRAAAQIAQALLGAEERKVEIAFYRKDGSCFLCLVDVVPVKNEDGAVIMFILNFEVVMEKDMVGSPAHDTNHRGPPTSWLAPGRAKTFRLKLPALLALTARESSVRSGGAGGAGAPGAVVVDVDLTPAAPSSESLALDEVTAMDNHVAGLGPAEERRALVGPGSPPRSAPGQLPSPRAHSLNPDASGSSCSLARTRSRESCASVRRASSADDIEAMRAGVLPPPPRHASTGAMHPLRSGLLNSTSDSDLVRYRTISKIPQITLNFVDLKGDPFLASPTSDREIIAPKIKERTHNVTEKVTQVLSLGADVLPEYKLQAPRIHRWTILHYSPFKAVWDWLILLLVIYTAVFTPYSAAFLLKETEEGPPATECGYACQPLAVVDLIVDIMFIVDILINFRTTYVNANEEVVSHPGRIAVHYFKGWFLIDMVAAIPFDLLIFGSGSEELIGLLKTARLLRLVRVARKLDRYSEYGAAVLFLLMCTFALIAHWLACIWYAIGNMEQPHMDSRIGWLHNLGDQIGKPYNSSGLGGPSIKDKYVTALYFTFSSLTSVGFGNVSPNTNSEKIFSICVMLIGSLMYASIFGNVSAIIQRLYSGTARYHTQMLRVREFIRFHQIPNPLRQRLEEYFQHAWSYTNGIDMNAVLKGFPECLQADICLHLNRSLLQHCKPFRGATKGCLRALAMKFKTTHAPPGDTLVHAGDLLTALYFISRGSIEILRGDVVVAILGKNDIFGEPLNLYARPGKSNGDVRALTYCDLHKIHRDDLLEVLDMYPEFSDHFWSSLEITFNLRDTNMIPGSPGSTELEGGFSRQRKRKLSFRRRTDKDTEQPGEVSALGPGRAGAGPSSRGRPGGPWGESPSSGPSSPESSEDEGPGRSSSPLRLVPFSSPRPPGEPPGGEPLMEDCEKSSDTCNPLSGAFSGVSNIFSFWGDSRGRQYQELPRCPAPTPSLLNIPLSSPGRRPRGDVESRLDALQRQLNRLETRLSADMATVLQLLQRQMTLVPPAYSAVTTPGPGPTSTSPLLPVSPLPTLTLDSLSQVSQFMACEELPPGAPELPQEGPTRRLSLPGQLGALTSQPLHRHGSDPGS
Cytochrome P450 1A2, sequence (P05177 whole entry): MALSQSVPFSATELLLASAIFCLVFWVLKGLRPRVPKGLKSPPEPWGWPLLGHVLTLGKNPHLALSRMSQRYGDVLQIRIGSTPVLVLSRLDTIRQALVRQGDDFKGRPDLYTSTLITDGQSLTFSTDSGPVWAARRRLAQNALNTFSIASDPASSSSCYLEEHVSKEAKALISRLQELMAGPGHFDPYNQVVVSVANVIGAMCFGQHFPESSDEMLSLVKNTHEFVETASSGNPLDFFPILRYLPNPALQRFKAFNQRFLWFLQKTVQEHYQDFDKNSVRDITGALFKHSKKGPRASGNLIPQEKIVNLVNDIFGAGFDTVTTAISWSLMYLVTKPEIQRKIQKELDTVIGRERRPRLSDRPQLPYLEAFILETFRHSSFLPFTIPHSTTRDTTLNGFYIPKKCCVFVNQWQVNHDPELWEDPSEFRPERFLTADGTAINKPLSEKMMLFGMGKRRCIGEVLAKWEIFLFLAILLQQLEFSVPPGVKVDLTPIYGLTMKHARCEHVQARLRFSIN
D(3) dopamine receptor, sequence (P35462 whole entry): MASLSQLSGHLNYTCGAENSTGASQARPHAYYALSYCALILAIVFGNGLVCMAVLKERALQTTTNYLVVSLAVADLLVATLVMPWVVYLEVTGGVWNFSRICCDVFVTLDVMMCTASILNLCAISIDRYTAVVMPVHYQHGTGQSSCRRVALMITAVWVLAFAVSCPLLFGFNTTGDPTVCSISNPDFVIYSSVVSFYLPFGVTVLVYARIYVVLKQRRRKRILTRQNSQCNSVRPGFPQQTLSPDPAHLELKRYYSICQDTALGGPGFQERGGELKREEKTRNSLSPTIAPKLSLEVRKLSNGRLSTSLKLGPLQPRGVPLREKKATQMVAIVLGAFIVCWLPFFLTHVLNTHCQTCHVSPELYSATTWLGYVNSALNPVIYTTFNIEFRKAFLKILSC
5-hydroxytryptamine receptor 6, sequence (P50406 whole entry): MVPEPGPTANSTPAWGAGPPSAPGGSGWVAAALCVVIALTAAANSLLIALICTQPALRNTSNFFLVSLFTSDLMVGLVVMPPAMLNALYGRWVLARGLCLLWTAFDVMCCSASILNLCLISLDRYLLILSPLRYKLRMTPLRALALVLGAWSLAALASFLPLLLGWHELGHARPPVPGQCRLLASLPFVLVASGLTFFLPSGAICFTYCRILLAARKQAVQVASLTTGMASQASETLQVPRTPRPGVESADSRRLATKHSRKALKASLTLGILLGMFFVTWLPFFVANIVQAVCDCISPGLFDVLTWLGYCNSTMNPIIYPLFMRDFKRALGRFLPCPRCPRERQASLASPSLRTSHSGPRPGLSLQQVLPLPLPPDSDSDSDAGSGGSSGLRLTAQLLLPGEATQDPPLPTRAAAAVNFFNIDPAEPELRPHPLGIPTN
Muscarinic acetylcholine receptor M5 (Homo sapiens), sequence (P08912 whole entry): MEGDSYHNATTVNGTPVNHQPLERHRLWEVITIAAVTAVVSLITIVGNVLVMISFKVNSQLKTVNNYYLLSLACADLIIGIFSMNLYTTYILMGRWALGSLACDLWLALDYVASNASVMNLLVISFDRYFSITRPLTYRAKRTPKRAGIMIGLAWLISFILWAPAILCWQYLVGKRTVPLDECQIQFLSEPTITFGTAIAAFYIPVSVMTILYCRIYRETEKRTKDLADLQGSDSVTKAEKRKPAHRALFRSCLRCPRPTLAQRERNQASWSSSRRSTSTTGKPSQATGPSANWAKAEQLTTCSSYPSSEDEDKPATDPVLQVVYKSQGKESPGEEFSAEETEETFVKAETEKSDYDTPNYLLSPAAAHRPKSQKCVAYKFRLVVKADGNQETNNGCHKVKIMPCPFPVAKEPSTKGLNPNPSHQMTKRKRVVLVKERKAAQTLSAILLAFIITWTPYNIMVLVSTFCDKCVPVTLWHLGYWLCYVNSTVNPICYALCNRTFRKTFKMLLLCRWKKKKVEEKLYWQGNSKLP

As to `COc1ccc2c(c1)c(C1=CCNCC1)cn2S(=O)(=O)c1ccc2cccnc2c1`, the figures for the Ki on D(2) dopamine receptor and at D(3) dopamine receptor were 0.24 µM and 0.032 µM, respectively. Further, the Kb in [1] was 0.0044 µM. The inhibition in [2] was 18%; in data set [9], 9%. Also, in data set [3], the “inhibition (INH)” value is given as “Not Active”. Further, the IC50 at Cytochrome P450 1A2 stood at 100 µM. In addition, the solubility in [4] was above 5 mg/mL. Besides, the Activity result in data set [5] is “Non-Toxic”. Moreover, the concentration at 0.5 h in data set [6] turned out to be 21.9 ng/g. Moreover, the result with Rattus norvegicus [7] and in the data set on Rattus norvegicus [8] was inactive.

Regarding `COc1ccc2c(c1)c(C1=CCNCC1)cn2S(=O)(=O)c1cncc2ccccc12`, the Ki came to 3.32 µM at D(2) dopamine receptor and 0.15 µM at D(3) dopamine receptor. Also, the Kb in data set [1] was 0.0056 µM. Besides, the inhibition in data set [2] was determined as 21%; in data set [10], 3%; in data set [9] it was 15%. In addition, the “inhibition (INH)” value in data set [3] is recorded as “Not Active”. Also, on Cytochrome P450 1A2, the IC50 amounted to 100 µM. This molecule also displayed a solubility in data set [4] above 5 mg/mL. Moreover, the Activity result in data set [5] is listed as “Non-Toxic”. For the same molecule, in [6], the concentration at 0.5 h was found to be 18.6 ng/g. Moreover, the result in the data set with Rattus norvegicus [11] and in the data set with Rattus norvegicus [14] was Active. Further, the result in the data set with Rattus norvegicus [12] and in the data set with Rattus norvegicus [13] was inactive.
